# Screening data from PubChem BioAssay.
# A selection: hits, their analogues and other compounds. The true share with any hit is near 3.5%.
# FLuc inh counter – Photinus pyralis luciferase inhibition counter-screen. P08659. ATPLite firefly luciferase biochemical luminescence, 10 min. inhibition, % at 10 µM. hit rate 1.5% among 200,000;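 active = inhibition above about 50% when tested at 10 µM, limit read from the data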
# Target sequence (P08659 whole entry, looked up): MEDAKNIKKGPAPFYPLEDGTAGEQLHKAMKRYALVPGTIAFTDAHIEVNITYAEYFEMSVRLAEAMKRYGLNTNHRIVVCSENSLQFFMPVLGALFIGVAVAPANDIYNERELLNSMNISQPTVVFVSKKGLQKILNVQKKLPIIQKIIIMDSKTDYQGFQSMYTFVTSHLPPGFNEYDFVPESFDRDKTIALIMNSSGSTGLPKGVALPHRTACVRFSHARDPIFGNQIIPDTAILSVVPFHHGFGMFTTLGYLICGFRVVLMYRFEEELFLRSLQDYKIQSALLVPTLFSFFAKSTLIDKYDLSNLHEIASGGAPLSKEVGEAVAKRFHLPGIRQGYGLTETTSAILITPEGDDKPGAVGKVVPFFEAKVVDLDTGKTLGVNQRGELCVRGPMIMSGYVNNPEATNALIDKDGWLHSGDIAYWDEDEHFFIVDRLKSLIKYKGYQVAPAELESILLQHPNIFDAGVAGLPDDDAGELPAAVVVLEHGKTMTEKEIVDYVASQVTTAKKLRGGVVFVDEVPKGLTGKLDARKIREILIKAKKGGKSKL
# FLuc act counter – affects firefly luciferase, flagging false hits in luciferase stimulation screens. ATPlite luciferase biochemical, luminescence, 10 min; 0 = ATP-free wells, 1 = DMSO control. activation factor at 10 µM. 200,000 tested, under 10 active. AID 1027;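 active = luciferase activation factor, scaled between plate controls, of at least 2 with compound at 10 µM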
#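 Assay system: Luciferase/luciferin detection reagent, cell-free biochemical luciferase assay / Also added: ATP substrate / Schedule: 10 min at ambient temperature / Measured by: luminescence measurement of luciferase light output / Benchmarks: low control with PBS replacing ATP, high control enzyme plus ATP without compound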
# APP 5'UTR act – activates APP 5'UTR luciferase reporter | SH-SY5Y APP 5'UTR luciferase reporter, luminescence; zero percent = DMSO vehicle wells | activation, % at 2 µM | hit rate 1% among 190,000;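 active = activation above a set limit, based on mean plus 3 SD of controls, cut at about 140% in these data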
# NF-kB expr up – NF-kB expression increase, human neuronal cells. NF-kB reporter expression; active compounds read high. fold change at 12.5 µM. hit rate 1.6% among 190,000; in the data active = fold change above about 3.3
# Pf gametocyte – kills late stage P. falciparum gametocytes | hit rate 0.065% among 150,000 | inhibition, % at 10.9 µM | P. falciparum stage V gametocytes, ATP luminescence, 24 h;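 active = inhibition above the mean plus 3 SD of compounds within the control limits, set per campaign, cut at about 38% in these data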
# STAT1 act – increases IFN-gamma driven STAT1 reporter signal; NIH 3T3 STAT1-luciferase reporter, luminescence; 100% = IFN-gamma alone, no compound; activation (% of control), % at 5.5 µM; hit rate 2.6% among 200,000;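 active = activation above the screen-wide mean activation plus 3 SD, cut at about 130% in these data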
# Numbers stand for hits; 0 = inactive; - = no result shown.
SMILES,FLuc inh counter,FLuc act counter,APP 5'UTR act,NF-kB expr up,Pf gametocyte,STAT1 act
O=C(Nc1nccs1)c1cccnc1,-,-,-,-,0,-
Cc1cccc(/C=N/NC(=O)c2ccc(Br)cc2)c1,54,0,0,0,-,0
Cc1ccc(-c2nn(-c3ccccc3)cc2C(=O)Nc2ccc(C(=O)O)cc2)cc1,0,0,0,0,0,130
CCOC(=O)c1csc(NC(=O)c2cc3ccccc3o2)n1,-,-,-,-,0,-
Cc1ccc(CNc2ccc(N3CCOCC3)cc2)s1,73,0,0,0,-,145
COc1ccc(C2=NOC(CNC(N)=S)C2)cc1 (centres undefined),0,0,0,4.3,0,0
N#Cc1cc([N+](=O)[O-])cnc1N(CCO)CCO,0,0,0,0,0,0
O=C(OCc1nc2ccccc2s1)c1cccc(S(=O)(=O)N2CCOCC2)c1,0,0,0,0,-,130.3
O=C(Nc1ccccc1F)c1ccc([N+](=O)[O-])s1,0,0,0,3.5,0,0
C/C(=N\NC(=O)c1ccncc1)c1cccs1,0,0,0,0,0,0
O=C(Nc1ccc2c(c1)oc1ccccc12)c1ccc(Br)o1,0,0,0,0,0,139
COC(=O)c1ccc(-c2ccc(F)cc2)nc1C,0,0,0,0,-,131.7
Cc1ccc(/C=C2\CCC(C3CCCC3)C2=O)cc1 (centres undefined),57,0,157,0,0,0
Cc1noc(C)c1COc1cccc(C(=O)N2CCc3ccccc32)c1,0,0,0,0,0,0
COC(=O)c1ccccc1NC(=O)COc1ccccc1[N+](=O)[O-],0,0,0,0,0,0
Cc1cc(OC(=O)c2ccc(S(=O)(=O)N(C)C)cc2)cc(=O)o1,0,0,0,0,0,0
COc1ccccc1OCCOCCOc1ccccc1Cl,0,0,0,0,50.8,0
O=C(NC1CC1)C1CCN(C2CCN(C(=O)c3ccc4cccc(F)c4n3)CC2)CC1,0,0,0,0,0,0
COc1cc2c(cc1NC(=O)c1ccccc1F)CCCC2,0,0,0,0,0,138
Cc1cc(NC(=O)CSc2nc3ccccc3c(=O)n2C(C)c2ccccc2)no1 (centres undefined),0,0,0,3.6,-,0
Cc1ccc(S(=O)(=O)Cc2ccccc2Cl)cc1,0,0,0,0,0,0
O=c1oc2ccccc2n1CSc1nc2ccccc2s1,0,0,0,3.32,0,136.9
CCOC(=O)N1CCN(C(=O)c2nc3ccccc3s2)CC1,0,0,0,0,0,0
O=C(CN1C(=O)NC2(CCCCCC2)C1=O)N1CCN(S(=O)(=O)c2ccc(Cl)cc2)CC1,0,0,0,0,-,0
C/C(=N\OCc1ccc(C#N)cc1)c1ccccc1,0,0,0,0,0,142
SMILES,FLuc inh counter,FLuc act counter,APP 5'UTR act,NF-kB expr up,Pf gametocyte,STAT1 act
CNc1nc(CC(C)=O)ns1,0,0,0,0,-,0
O=C(NC(=S)Nc1ccccn1)c1cncc(Br)c1,64,0,0,0,-,0
CN1CCN(C(=O)CSc2nc3ccc(NC(=O)c4ccccc4F)cc3s2)CC1,-,-,-,-,0,-
COc1ccc(OCCCSc2ncccn2)cc1,0,0,0,0,-,142
Nc1[nH]nc2nc(NCc3ccccc3)c3c(c12)CCN(Cc1ccccc1)C3,0,0,0,4.29,0,0
CC1(C)CC(=O)c2cc(N=C/C(C(=O)c3ccccc3)=C(\O)c3ccccc3)c(=O)oc2C1,0,0,0,0,0,132.5
Nc1nc(-c2ccccn2)nc(N)c1Cc1ccccc1F,57,0,0,0,0,0
CCN1CCN(Cc2ccc(NC(=O)Nc3ccc(OC)cc3)cc2)CC1,0,0,0,0,-,0
Cc1ccc(C(=O)Nc2nc3ccc(S(C)(=O)=O)cc3s2)o1,74.3,0,0,0,0,0
COc1ccc(NC(=O)C2CCCO2)cc1 (centres undefined),0,0,0,0,-,0
COc1ccc(C(=O)/C=C2\Sc3ccccc3N2C)cc1,71.3,0,195.2,7.29,0,131.7
C=CCOC(=O)C1=C[C@H](C2CCCCC2)[C@@H](CCCO)[C@H](OCC)O1,0,0,0,0,0,0
Cc1ccc(C)n1CCN1CCN(C(=O)CC#N)CC1,0,0,0,0,0,0
COc1ccccc1NC(=O)c1cc2ccccc2o/c1=N\O,0,0,-,0,-,-
COc1ccc(NC(=O)Cc2ccc(Cl)c(Cl)c2)cn1,0,0,0,0,0,0
Cc1ccc(CSc2nnc(-c3ccccn3)n2C)cc1,0,0,0,0,0,0
